Reference: ChEMBL document CHEMBL4837207, “Discovery of pyrrolo[2,3-d]pyrimidine derivatives as potent Axl inhibitors: Design, synthesis and biological evaluation” (Eur J Med Chem, 2021)

Assays:
[1] = target: Hepatocyte growth factor receptor (Homo sapiens, UniProt P08581); assay: Inhibition of c-MET (unknown origin) by ELISA
[2] = Toxicity in nude mouse xenografted with mouse BaF3 cells stably expressing human TEL-AXL assessed as body weight at 10 to 100 mg/kg, po administered once daily for 14 consecutive days; assay type: organism-based; conditions: in vivo, 336 h, dose 10-100 mg/kg, time 14 day
Procedure, shortened: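 BaF3/TEL-Axl cells implanted subcutaneously in nude mice and grown to 700–800 mm³; 1.5 mm³ tumor fragments then transplanted sc into the right flank. At 100–200 mm³, mice were randomized (n = 6 per treated group, 12 vehicle). Oral dosing once daily for 14 days at 10 or 50 mg/kg, with the higher dose raised to 100 mg/kg from day 8. Body weight tracked throughout treatment.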

BaF3 = assay: Antitumor activity against mouse BaF3 cells stably expressing human TEL-AXL xenografted in nude mouse assessed as tumor growth inhibition at 50 to 100 mg/kg, po administered once daily for 14 consecutive days relative to control; assay type: functional; conditions: dose 50-100 mg/kg; time 14 day
Ephrin type-A receptor 2 = Ephrin type-A receptor 2 (Homo sapiens, UniProt P29317); assay: Inhibition of EPHA2 (unknown origin) by ELISA
Ephrin type-A receptor 2, sequence (P29317 whole entry): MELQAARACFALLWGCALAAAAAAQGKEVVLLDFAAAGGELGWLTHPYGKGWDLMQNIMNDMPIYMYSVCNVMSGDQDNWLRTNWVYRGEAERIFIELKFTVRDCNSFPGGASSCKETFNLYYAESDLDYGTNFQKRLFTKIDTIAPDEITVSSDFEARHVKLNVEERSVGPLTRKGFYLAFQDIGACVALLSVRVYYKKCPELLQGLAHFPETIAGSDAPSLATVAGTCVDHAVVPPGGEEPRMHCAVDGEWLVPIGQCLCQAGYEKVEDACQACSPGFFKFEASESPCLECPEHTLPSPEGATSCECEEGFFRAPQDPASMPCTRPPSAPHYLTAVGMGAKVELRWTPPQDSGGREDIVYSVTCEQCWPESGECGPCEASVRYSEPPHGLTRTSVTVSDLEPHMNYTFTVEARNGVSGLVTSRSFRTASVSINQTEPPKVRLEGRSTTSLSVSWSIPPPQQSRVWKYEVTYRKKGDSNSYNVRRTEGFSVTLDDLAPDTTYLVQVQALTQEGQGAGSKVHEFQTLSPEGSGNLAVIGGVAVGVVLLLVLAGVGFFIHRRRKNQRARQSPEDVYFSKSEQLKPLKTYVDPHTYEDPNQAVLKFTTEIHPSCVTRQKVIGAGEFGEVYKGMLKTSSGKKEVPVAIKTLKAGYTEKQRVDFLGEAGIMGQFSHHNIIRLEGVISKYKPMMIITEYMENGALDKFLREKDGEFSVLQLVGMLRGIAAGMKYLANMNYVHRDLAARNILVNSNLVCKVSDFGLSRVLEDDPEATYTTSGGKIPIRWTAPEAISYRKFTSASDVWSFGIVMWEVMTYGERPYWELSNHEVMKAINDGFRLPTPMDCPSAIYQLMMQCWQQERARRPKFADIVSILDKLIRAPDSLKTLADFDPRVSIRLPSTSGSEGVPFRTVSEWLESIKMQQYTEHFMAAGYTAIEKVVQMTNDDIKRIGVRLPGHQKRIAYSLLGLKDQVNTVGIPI

[3] = target: Epidermal growth factor receptor (Homo sapiens, UniProt P00533); assay: Inhibition of EGFR (unknown origin) by ELISA
Epidermal growth factor receptor, sequence (P00533 whole entry): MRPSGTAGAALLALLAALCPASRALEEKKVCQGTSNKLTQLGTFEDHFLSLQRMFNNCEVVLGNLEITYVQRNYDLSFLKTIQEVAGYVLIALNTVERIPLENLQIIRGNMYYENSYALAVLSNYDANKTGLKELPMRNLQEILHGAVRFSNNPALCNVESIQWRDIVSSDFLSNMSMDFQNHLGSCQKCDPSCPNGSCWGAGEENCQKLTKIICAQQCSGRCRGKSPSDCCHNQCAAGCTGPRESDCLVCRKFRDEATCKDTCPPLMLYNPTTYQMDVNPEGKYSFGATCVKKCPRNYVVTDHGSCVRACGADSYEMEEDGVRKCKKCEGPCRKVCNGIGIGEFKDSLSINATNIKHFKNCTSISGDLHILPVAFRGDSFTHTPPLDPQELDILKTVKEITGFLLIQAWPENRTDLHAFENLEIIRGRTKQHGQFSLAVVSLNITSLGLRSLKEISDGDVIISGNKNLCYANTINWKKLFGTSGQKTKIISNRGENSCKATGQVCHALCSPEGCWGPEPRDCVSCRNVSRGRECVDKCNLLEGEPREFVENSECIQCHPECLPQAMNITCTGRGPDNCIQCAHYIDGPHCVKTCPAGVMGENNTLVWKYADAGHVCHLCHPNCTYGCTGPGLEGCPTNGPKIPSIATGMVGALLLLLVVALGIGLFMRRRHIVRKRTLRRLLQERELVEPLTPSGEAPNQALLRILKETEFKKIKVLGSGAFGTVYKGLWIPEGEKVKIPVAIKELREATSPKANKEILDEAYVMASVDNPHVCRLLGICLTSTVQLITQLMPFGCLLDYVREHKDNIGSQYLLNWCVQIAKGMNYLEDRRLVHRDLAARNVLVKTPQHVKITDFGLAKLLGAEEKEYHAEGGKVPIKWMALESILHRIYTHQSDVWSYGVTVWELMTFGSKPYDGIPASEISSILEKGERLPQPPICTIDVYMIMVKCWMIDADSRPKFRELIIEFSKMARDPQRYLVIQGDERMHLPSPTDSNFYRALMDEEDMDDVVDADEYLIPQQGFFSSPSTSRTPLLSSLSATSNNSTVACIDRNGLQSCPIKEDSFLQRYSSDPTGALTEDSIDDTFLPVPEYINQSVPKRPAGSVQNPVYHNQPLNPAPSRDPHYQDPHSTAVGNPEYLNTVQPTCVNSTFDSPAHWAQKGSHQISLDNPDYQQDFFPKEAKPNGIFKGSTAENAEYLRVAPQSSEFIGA

[4] = Tmax in Sprague-Dawley rat at 3 mg/kg, po via gavage measured up to 24 hrs by LC-MS analysis; assay type: ADME, organism-based; conditions: in vivo
Procedure, shortened: (§1)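 Male Sprague-Dawley rats (n = 3) dosed once by oral gavage at 3 mg/kg as a solution in 5% DMSO/95% (0.5% CMC-Na). Blood sampled at 0.25, 0.5, 1, 2, 4, 6, 8 and 24 h, kept on wet ice, serum separated by centrifugation and stored at -20 °C. Serum levels measured by LC-MS/MS; parameters reported as means.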

[5] = target: Vascular endothelial growth factor receptor 2 (Homo sapiens, UniProt P35968); assay: Inhibition of VEGFR2 (unknown origin) by ELISA
Vascular endothelial growth factor receptor 2, sequence (P35968 whole entry): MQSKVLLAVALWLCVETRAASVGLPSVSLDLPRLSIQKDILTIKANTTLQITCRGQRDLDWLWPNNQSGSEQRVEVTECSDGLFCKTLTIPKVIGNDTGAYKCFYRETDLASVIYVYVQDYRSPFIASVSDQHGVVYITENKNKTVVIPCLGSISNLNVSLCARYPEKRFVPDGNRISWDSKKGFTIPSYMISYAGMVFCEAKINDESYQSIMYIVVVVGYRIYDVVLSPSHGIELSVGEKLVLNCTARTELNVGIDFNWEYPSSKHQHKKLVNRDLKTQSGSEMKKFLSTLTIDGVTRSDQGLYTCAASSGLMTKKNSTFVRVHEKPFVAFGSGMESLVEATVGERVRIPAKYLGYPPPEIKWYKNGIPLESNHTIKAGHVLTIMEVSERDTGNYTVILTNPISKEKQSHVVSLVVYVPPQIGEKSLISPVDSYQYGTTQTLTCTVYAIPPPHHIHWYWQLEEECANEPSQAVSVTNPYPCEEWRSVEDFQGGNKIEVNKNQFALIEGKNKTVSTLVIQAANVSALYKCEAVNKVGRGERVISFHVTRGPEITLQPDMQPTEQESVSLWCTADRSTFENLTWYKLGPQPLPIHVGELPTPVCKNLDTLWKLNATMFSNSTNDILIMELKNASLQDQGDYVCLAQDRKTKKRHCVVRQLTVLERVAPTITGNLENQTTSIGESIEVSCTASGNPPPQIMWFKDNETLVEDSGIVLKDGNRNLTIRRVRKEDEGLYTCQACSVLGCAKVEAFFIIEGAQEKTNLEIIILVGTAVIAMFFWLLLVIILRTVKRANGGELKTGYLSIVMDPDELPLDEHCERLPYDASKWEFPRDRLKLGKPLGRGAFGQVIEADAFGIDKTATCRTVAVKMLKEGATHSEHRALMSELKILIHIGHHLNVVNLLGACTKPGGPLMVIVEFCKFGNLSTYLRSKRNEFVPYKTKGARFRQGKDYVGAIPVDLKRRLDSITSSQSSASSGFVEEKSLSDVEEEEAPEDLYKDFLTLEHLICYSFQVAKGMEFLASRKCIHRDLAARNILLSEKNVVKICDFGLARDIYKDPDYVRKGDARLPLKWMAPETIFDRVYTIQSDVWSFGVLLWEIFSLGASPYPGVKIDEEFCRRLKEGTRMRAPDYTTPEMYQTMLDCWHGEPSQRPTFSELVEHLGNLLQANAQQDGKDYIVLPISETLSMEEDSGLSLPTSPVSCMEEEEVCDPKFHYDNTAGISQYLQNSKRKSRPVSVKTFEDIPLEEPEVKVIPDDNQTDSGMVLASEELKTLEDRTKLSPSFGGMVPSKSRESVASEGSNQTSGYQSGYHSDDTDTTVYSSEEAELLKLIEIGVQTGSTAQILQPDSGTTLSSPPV

[6] = target: T1, Receptor-type tyrosine-protein kinase FLT3 (Homo sapiens, UniProt P36888); assay: Inhibition of FLT-3 (unknown origin) by ELISA
T1 sequence (P36888 whole entry): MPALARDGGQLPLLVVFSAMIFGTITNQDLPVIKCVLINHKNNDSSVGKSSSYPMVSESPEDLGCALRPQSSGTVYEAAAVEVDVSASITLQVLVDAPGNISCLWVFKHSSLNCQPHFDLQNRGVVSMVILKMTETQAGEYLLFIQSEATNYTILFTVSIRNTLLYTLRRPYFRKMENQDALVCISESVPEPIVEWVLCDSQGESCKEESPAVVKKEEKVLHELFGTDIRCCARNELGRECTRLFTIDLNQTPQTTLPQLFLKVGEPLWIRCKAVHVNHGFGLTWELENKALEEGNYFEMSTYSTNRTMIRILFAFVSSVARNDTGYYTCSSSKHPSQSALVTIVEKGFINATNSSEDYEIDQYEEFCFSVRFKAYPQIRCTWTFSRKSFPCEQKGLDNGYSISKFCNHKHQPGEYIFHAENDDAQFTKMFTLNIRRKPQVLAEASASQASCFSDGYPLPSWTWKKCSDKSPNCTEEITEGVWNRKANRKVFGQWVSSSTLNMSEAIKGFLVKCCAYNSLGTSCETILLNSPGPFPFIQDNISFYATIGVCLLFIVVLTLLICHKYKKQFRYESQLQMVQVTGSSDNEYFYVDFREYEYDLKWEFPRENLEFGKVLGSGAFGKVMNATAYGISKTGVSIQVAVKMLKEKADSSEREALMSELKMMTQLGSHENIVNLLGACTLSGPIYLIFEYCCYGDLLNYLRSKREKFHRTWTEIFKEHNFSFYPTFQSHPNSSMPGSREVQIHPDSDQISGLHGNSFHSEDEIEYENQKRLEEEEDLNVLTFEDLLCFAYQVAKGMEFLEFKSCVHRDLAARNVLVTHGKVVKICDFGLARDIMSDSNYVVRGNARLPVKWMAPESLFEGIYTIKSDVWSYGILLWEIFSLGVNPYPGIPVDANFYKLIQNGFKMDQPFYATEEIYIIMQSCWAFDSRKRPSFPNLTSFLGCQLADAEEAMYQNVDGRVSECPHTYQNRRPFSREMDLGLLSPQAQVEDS

[7] = target: Proto-oncogene tyrosine-protein kinase Src (Homo sapiens, UniProt P12931); assay: Inhibition of SRC (unknown origin) by ELISA
[8] = Cmax in Sprague-Dawley rat at 3 mg/kg, po via gavage measured up to 24 hrs by LC-MS analysis; assay type: ADME, organism-based; parameters: route oral, dose 3 mg/kg, time <=24; conditions: in vivo; procedure, shortened: as §1
[9] = target: Insulin-like growth factor 1 receptor (Homo sapiens, UniProt P08069); assay: Inhibition of IGF1R (unknown origin) by ELISA
Insulin-like growth factor 1 receptor, sequence (P08069 31-736 limits assumed): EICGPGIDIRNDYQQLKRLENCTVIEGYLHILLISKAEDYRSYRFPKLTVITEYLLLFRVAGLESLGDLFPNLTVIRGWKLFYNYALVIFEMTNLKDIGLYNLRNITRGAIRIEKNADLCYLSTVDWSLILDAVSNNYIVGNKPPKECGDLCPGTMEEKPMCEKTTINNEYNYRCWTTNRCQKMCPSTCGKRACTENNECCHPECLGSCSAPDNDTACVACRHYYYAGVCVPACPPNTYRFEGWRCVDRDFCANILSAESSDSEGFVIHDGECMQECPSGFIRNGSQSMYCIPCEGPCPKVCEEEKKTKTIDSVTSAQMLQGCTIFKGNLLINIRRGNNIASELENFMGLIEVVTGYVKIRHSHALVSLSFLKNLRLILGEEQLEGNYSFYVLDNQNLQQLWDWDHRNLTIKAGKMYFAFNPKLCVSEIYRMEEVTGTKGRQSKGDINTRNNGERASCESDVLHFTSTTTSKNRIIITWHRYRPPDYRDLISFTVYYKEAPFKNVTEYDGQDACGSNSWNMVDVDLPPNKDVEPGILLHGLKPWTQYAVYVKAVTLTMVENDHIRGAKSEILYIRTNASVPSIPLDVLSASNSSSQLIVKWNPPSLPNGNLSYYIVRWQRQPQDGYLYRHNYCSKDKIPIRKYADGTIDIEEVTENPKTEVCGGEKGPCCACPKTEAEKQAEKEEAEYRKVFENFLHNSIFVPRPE
Insulin-like growth factor 1 receptor, sequence (P08069 741-1367 limits assumed): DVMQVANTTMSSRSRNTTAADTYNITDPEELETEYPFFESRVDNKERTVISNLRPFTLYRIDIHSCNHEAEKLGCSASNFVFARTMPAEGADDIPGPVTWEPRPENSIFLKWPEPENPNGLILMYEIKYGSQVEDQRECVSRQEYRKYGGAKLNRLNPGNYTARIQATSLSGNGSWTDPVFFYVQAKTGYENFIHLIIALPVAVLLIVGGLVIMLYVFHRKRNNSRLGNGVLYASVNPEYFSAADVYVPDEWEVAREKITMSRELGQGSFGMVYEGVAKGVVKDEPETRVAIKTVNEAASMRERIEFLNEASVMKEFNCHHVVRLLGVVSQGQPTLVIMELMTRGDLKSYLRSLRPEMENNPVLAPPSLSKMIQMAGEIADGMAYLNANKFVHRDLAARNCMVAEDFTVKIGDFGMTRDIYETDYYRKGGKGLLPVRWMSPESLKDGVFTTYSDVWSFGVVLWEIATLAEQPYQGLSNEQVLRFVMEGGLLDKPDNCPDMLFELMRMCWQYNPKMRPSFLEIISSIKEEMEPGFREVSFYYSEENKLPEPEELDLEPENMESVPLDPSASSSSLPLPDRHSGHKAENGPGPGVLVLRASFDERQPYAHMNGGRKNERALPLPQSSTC

IC50 [1]: 0.0045 µM
IC50 (Ephrin type-A receptor 2): > 0.5 µM
IC50 [3]: > 1 µM
Tmax [4]: 1.08 h
IC50 [5]: > 1 µM
IC50 [6]: > 1 µM
IC50 [7]: > 1 µM
Cmax [8]: 14100 ng/mL
IC50 [9]: > 1 µM
Compound: CC(C)n1cc(C(=O)Nc2cc(F)c(-c3c[nH]c4ncnc(N)c34)cc2F)c(=O)c(-c2ccc(F)cc2)c1
Activity [2]: Non-Toxic
TGI (BaF3): 67.4%
